# The source made the active and inactive calls. The calls are words filed in the database; no cut-off is given here.
# How the values were obtained:
# [1] = Aqueous solubility of the compound at pH 3 after 24 hrs by LC-MS/MS analysis; type: physicochemical; conditions: buffer, pH 3, 24 h
# Method in brief: (§1)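 DMSO stock diluted to 250 μM in aqueous buffer at pH 3 or pH 7 and held 24 h. Solution filtered through a 0.22 μm membrane; compound in the filtrate quantified by LC-MS/MS.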
# [2] = Aqueous solubility of the compound at pH 7 after 24 hrs by LC-MS/MS analysis; type: physicochemical; conditions: buffer, pH 7, 24 h; method in brief: as §1
# Hepatocyte [3] = test: Half life in mouse hepatocytes at 1 uM after 90 mins by LC-MS/MS analysis; type: ADME, cell-based, Liver; conditions: 1.5 h
# Method in brief: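 Compound at 1 μM incubated at 37 °C with shaking in Leibovitz L-15 medium with mouse hepatocytes (3×10^5 cells mL⁻¹), in duplicate. […] Medium-only incubations served as negative controls; 7-ethoxycoumarin and 7-hydroxycoumarin were positive controls for phase I/II activity.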
# Hepatocyte [4] = test: Metabolic stability in mouse hepatocytes at 1 uM after 90 mins by LC-MS/MS analysis; type: ADME, cell-based; conditions: 1.5 h
# Method in brief: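 Each compound at 1 μM incubated at 37 °C in Leibovitz L-15 medium with mouse hepatocytes (3×10^5 cells mL⁻¹), in duplicate with shaking. […] After centrifugation the supernatant went to LC-MS/MS. Controls were compound in medium alone, and 7-ethoxycoumarin/7-hydroxycoumarin for phase I/II activity.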
# [5] = Apparent permeability at 10 uM after 4 hrs by PAMPA; type: ADME
# Method in brief: (§2)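 Passive diffusion across 15% soy lecithin in n-dodecane artificial membrane on a filter plate. […] Sandwich incubated 4 h at 37 °C. Acceptor, donor and initial donor solutions quantified by LC-MS/MS; Papp and % membrane retention calculated.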
# [6] = Apparent permeability assessed as membrane retention at 10 uM after 4 hrs by PAMPA; type: ADME; method in brief: as §2
# [7] = molecular target: T1, Sterol regulatory element-binding protein 2 (Homo sapiens) (UniProt Q12772); conditions: CHO-K1; 1 to 20 uM
# T1 sequence (whole entry): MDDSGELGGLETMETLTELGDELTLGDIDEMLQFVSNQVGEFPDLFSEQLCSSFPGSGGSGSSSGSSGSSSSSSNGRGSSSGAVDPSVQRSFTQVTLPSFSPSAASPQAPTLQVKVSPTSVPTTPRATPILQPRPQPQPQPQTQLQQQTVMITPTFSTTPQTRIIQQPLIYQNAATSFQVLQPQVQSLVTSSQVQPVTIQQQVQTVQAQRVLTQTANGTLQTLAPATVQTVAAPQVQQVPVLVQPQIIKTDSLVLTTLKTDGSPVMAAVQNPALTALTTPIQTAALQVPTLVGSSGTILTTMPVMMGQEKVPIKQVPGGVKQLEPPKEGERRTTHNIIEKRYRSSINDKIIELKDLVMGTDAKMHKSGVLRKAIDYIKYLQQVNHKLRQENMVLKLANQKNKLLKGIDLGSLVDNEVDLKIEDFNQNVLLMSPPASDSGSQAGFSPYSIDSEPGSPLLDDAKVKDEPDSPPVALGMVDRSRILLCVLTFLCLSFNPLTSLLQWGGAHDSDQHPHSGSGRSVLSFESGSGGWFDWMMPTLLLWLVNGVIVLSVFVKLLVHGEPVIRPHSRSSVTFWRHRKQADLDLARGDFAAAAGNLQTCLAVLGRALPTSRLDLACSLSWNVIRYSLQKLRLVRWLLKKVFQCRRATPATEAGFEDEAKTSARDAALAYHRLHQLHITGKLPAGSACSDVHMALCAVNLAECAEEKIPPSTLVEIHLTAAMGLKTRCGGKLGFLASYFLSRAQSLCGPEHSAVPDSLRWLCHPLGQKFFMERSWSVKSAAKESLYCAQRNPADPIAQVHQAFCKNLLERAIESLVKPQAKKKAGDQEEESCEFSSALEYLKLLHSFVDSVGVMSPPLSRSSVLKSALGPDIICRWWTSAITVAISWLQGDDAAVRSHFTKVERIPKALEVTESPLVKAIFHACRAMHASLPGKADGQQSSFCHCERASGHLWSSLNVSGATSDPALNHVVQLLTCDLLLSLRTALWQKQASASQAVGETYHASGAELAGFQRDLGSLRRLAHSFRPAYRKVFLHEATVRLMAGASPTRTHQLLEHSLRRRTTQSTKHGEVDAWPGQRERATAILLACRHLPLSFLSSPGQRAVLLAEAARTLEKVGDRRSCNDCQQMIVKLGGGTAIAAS
Compound,solubility [1],solubility [2],t1/2 (Hepatocyte [3]),Stability (Hepatocyte [4]),Papp [5],Activity [6],inhibition [7]
CCCc1cc(-c2nc(-c3ccc(NC(C)C)cc3)cs2)ccn1,> 225 µM,3 µM,22.4 min,Stable,1.059 ×10⁻⁶ cm/s,93.95%,–
CCCc1cc(-c2nc(-c3ccc(C)cc3)cs2)ccn1 [FATOSTATIN],80 µM,2 µM,10.1 min,Stable,0.7555 ×10⁻⁶ cm/s,94%,–
CCCc1cc(-c2nc(-c3ccc(NS(C)(=O)=O)cc3)cs2)ccn1,> 225 µM,33 µM,44.4 min,Stable,14.98 ×10⁻⁶ cm/s,97.35%,inactive
CC(=O)CC(c1ccccc1)c1c(O)c2ccccc2oc1=O (stereo not given) [WARFARIN],–,–,–,–,–,0%,–

# From ChEMBL document CHEMBL1821692, “Synthesis and evaluation of diarylthiazole derivatives that inhibit activation of sterol regulatory element-binding proteins” (J Med Chem, 2011)
